In brackets after ≈: the same amount, converted by molar mass.

Among the data in ChEMBL document CHEMBL1147401, “Bruceanols D, E, and F three new cytotoxic quassinoids from Brucea antidysenterica” (1993) are EC50 values, retold here.

Format in all cases: functional
Conditions in all cases: read-out: ED50 (the source's name)

One assay relates to A549. Nature of the assay: Cytotoxicity against human A549 cells. Summed up: (§1)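 In vitro cytotoxicity assay run by published protocols. Cell panel: human malignant melanoma ([…]), lung carcinoma (A-549), ileocecal adenocarcinoma (HCT-8), nasopharyngeal epidermoid carcinoma (KB), medulloblastoma (TE-671), and murine lymphocytic leukemia (P-388).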
The next assay has as its system TE-671. Nature of the assay: Cytotoxicity against human TE671 cells. The procedure, abridged: as §1
In a further assay the test system is P388. Nature of the assay: Cytotoxicity against mouse P388 cells. Summed up: as §1
A further assay relates to RPMI-7951. The assay is described as follows: Cytotoxicity against human RPMI7951 cells. The procedure, abridged: as §1
The subject of another assay is KB. Nature of the assay: Cytotoxicity against human KB cells. The procedure, abridged: as §1
A further assay deals with HCT-8. Nature of the assay: Cytotoxicity against human HCT8 cells. The procedure, abridged: as §1

For `COC(=O)[C@]12OC[C@]34[C@H]([C@@H](O)[C@@H]1O)[C@@]1(C)[C@H](O)C(=O)C=C(C)[C@@H]1C[C@H]3OC(=O)[C@H](OC(=O)/C=C(\C)C(C)C)[C@@H]24` [BRUCEANOL D], the EC50 in the assay on A549 amounted to 0.55 µg/mL (≈ 1 µM); in the assay on TE-671 it was 0.08 µg/mL (≈ 0.146 µM); with P388, 0.09 µg/mL (≈ 0.164 µM); in the assay with RPMI-7951, 0.09 µg/mL (≈ 0.164 µM); in the assay on KB, 0.08 µg/mL (≈ 0.146 µM); with HCT-8, 0.09 µg/mL (≈ 0.164 µM).
With `COC(=O)[C@]12OC[C@]34[C@H]([C@@H](O)[C@@H]1O)[C@@]1(C)[C@H](O)C(=O)C[C@@H](C)[C@@H]1C[C@H]3OC(=O)[C@H](OC(=O)/C=C(\C)C(C)C)[C@@H]24` [BRUCEANOL E], the EC50 in the assay on A549 was 3.75 µg/mL (≈ 6.81 µM); in the assay with TE-671, 0.12 µg/mL (≈ 0.218 µM); in the assay with P388, 0.57 µg/mL (≈ 1.04 µM); with RPMI-7951 it was 0.11 µg/mL (≈ 0.2 µM); in the assay on KB, 0.55 µg/mL (≈ 0.999 µM); with HCT-8 it was 0.37 µg/mL (≈ 0.672 µM).
Take `COC(=O)[C@]12OC[C@]34[C@H]([C@@H](O)[C@@H]1O)[C@@]1(C)C(=O)C(O)=C[C@@H](C)[C@@H]1C[C@H]3OC(=O)[C@H](OC(=O)/C=C(\C)C(C)C)[C@@H]24` [BRUCEANOL F]: the EC50 in the assay with A549 was 0.55 µg/mL (≈ 1 µM); in the assay with TE-671, 0.09 µg/mL (≈ 0.164 µM); in the assay with P388, 0.36 µg/mL (≈ 0.656 µM); in the assay with RPMI-7951 it was 0.09 µg/mL (≈ 0.164 µM); in the assay on KB it was 0.43 µg/mL (≈ 0.784 µM); with HCT-8, 0.13 µg/mL (≈ 0.237 µM).
